# Measured values of several laboratories.
# Protocols differ between the studies behind these lines.
# Observed: enzyme activity
# Mode: inhibitor
# RET: Proto-oncogene tyrosine-protein kinase receptor Ret (RET, Homo sapiens, UniProt P07949)
# RET V804L: Proto-oncogene tyrosine-protein kinase receptor Ret (RET, Homo sapiens, UniProt P07949, V804L)
# RET Y791F: Proto-oncogene tyrosine-protein kinase receptor Ret (RET, Homo sapiens, UniProt P07949, Y791F)
target,test,setting,inhibition,Compound
RET,,2 µM,42%,CNCc1ccc(-c2cc(-c3nc(-c4ccc(S(=O)(=O)C(C)C)cc4)cnc3N)on2)cc1
RET V804L,,1 µM,8%,C=CC(=O)Nc1cc(Nc2nccc(Nc3cc(Cl)c(F)cc3C(C)(C)O)n2)c(OC)cc1N1CC[C@@H](N(C)C)C1
RET V804L,,1 µM,2%,COc1cc2ncnc(Nc3ccc(Oc4ccccc4)c(C)c3C)c2cc1OC
RET,radiometric,1 µM,98%,CNC(=O)c1cc2c(Oc3ccc(NC(=O)C4(C(=O)Nc5ccc(F)cc5)CC4)cc3)ccnc2cc1OC
RET,,0.1 µM,0.2%,CC/C(=N\NC(=O)NCc1cccc(O)c1)c1ccc(O)c(C)c1O
RET,,1 µM,< 10%,CCCS(=O)(=O)Nc1ccc(F)c(C(=O)c2c[nH]c3ncc(-c4ccc(Cl)cc4)cc23)c1F
RET Y791F,,0.1 µM,3%,COc1cc(-c2cc(-c3ccc(N4CCNCC4)cc3)cnc2N)cc(OC)c1OC
RET Y791F,,1 µM,36%,COc1cc2ncnc(Nc3ccc(Oc4ccccc4)cc3C)c2cc1OC
RET,,0.1 µM,15%,COc1cc2nccc(Oc3ccc(NC(=O)c4c5n(n(-c6ccc(F)cc6)c4=O)CCCC5)cc3)c2cc1OC
